Where “and” joins values, the source holds several entries; their conditions need not be identical. Equal entries are not always repeated.
Test system: Fibroblast
Test: Multiplex assay against human fibroblast
Type: toxicity, cell-based
How it was run: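 On a CQ1 microscope at 37°C and 5% CO2, live cells were imaged after compound addition. They had been stained at seeding with Hoechst33342, BioTracker Green Microtubule Cytoskeleton Dye, MitoTracker Red and Annexin V Alexa Fluor 680. CellPathfinder machine-learning gating assigned cells to Hoechst high-intensity objects or normal cells, normal cells to healthy, pyknosed or fragmented nuclei, and pyknosed cells to mitotic or apoptotic. Tubulin, mitochondrial-mass and membrane-permeability phenotypes are per cents of healthy-nucleus cells.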

[1] = 12 h, 1 µM, compound concentration 1 uM, replicate 1
[2] = 12 h, 1 µM, compound concentration 1 uM, replicate 2
[3] = 12 h, 10 µM, compound concentration 10 uM, replicate 1
[4] = 12 h, 10 µM, compound concentration 10 uM, replicate 2
[5] = 24 h, 1 µM, compound concentration 1 uM, replicate 1
[6] = 24 h, 1 µM, compound concentration 1 uM, replicate 2
[7] = 24 h, 10 µM, compound concentration 10 uM, replicate 1
[8] = 24 h, 10 µM, compound concentration 10 uM, replicate 2
[9] = 48 h, 10 µM, compound concentration 10 uM, replicate 1
[10] = 48 h, 10 µM, compound concentration 10 uM, replicate 2

COCC(=O)NC/C=C/c1ccc2ncnc(Nc3ccc(Oc4ccc(C)nc4)c(C)c3)c2c1 [CP-724714]
Population Apoptotic (%) [1]: 52% and 82% | Population Fragmented Nuclei (%) [1]: 30% and 25% | Population Healthy Nuclei (%) [1]: 51% and 59% | Population Hoechst High Intensity Objects (%) [1]: 14% and 12% | Population Membrane Permeable-Phenotype (%) [1]: 29% and 10% | Population Mitotic Cells (%) [1]: 47% and 17% | Population Normal (%) [1]: 85% and 87% | Population Pyknosed Nuclei (%) [1]: 18% | Total Cell Count [1]: 245 and 254 | Population Fragmented Nuclei (%) [2]: 50% and 54% | Population Healthy Nuclei (%) [2]: 33% and 20% | Population Hoechst High Intensity Objects (%) [2]: 27% and 42% | Population Membrane Permeable-Phenotype (%) [2]: 22% and 11% | Population Normal (%) [2]: 72% and 57% | Population Pyknosed Nuclei (%) [2]: 15% and 25% | Population Tubulin-Different-Phenotype (%) [2]: 22% and 44% | Total Cell Count [2]: 73 and 76 | Population Apoptotic (%) [3]: 51% | Population Fragmented Nuclei (%) [3]: 33% | Population Healthy Nuclei (%) [3]: 37% | Population Hoechst High Intensity Objects (%) [3]: 14% | Population Membrane Permeable-Phenotype (%) [3]: 14% | Population Mitochondria Different-Phenotype (%) [3]: 50% | Population Mitotic Cells (%) [3]: 48% | Population Normal (%) [3]: 85% | Population Pyknosed Nuclei (%) [3]: 29% | Population Tubulin-Different-Phenotype (%) [3]: 87% | Total Cell Count [3]: 148 | Population Apoptotic (%) [4]: 80% | Population Fragmented Nuclei (%) [4]: 18% | Population Healthy Nuclei (%) [4]: 63% | Population Hoechst High Intensity Objects (%) [4]: 11% | Population Membrane Permeable-Phenotype (%) [4]: 37% | Population Mitochondria Different-Phenotype (%) [4]: 94% | Population Mitotic Cells (%) [4]: 20% | Population Normal (%) [4]: 88% | Population Pyknosed Nuclei (%) [4]: 18% | Population Tubulin-Different-Phenotype (%) [4]: 100% | Total Cell Count [4]: 62 | Population Apoptotic (%) [5]: 58% and 59% | Population Fragmented Nuclei (%) [5]: 30% and 19% | Population Healthy Nuclei (%) [5]: 51% and 62% | Population Hoechst High Intensity Objects (%) [5]: 14% and 11% | Population Mitotic Cells (%) [5]: 41% and 40% | Population Normal (%) [5]: 85% and 88% | Population Pyknosed Nuclei (%) [5]: 17% and 18% | Total Cell Count [5]: 243 and 259 | Population Apoptotic (%) [6]: 37% and 77% | Population Fragmented Nuclei (%) [6]: 55% and 57% | Population Healthy Nuclei (%) [6]: 31% and 21% | Population Hoechst High Intensity Objects (%) [6]: 24% and 51% | Population Membrane Permeable-Phenotype (%) [6]: 16% and 11% | Population Mitochondria Different-Phenotype (%) [6]: 22% and 33% | Population Mitotic Cells (%) [6]: 62% and 22% | Population Normal (%) [6]: 75% and 48% | Population Pyknosed Nuclei (%) [6]: 13% and 21% | Total Cell Count [6]: 77 and 86 | Population Apoptotic (%) [7]: 57% | Population Fragmented Nuclei (%) [7]: 34% | Population Healthy Nuclei (%) [7]: 34% | Population Hoechst High Intensity Objects (%) [7]: 14% | Population Membrane Permeable-Phenotype (%) [7]: 16% | Population Mitochondria Different-Phenotype (%) [7]: 69% | Population Mitotic Cells (%) [7]: 42% | Population Normal (%) [7]: 85% | Population Pyknosed Nuclei (%) [7]: 30% | Population Tubulin-Different-Phenotype (%) [7]: 95% | Total Cell Count [7]: 144 | Population Apoptotic (%) [8]: 60% | Population Fragmented Nuclei (%) [8]: 16% | Population Healthy Nuclei (%) [8]: 54% | Population Hoechst High Intensity Objects (%) [8]: 11% | Population Membrane Permeable-Phenotype (%) [8]: 51% | Population Mitochondria Different-Phenotype (%) [8]: 96% | Population Mitotic Cells (%) [8]: 40% | Population Normal (%) [8]: 88% | Population Pyknosed Nuclei (%) [8]: 28% | Population Tubulin-Different-Phenotype (%) [8]: 100% | Total Cell Count [8]: 60 | Population Apoptotic (%) [9]: 77% | Population Fragmented Nuclei (%) [9]: 35% | Population Healthy Nuclei (%) [9]: 44% | Population Hoechst High Intensity Objects (%) [9]: 14% | Population Membrane Permeable-Phenotype (%) [9]: 10% | Population Mitochondria Different-Phenotype (%) [9]: 41% | Population Mitotic Cells (%) [9]: 22% | Population Normal (%) [9]: 85% | Population Pyknosed Nuclei (%) [9]: 20% | Population Tubulin-Different-Phenotype (%) [9]: 86% | Total Cell Count [9]: 154 | Population Apoptotic (%) [10]: 40% | Population Fragmented Nuclei (%) [10]: 34% | Population Healthy Nuclei (%) [10]: 61% | Population Hoechst High Intensity Objects (%) [10]: 8% | Population Membrane Permeable-Phenotype (%) [10]: 14% | Population Mitochondria Different-Phenotype (%) [10]: 34% | Population Mitotic Cells (%) [10]: 60% | Population Normal (%) [10]: 91% | Population Pyknosed Nuclei (%) [10]: 3% | Population Tubulin-Different-Phenotype (%) [10]: 94% | Total Cell Count [10]: 163

From ChEMBL document CHEMBL4689842, “EUbOPEN Chemogenomics Library wave 1” (2021)
